High-throughput results (PubChem)
Rce1 inh: yeast Rce1p protease inhibitors, primary screen, biochemical, fluorescence, cell-free homogeneous | CAAX prenyl protease 2 (Saccharomyces cerevisiae (strain ATCC 204508 / S288c)), Q03530 | 290,000 compounds, 0.27% hits | yeast membranes, quenched prenylated peptide cleavage fluorescence | calls only;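 active means fall in fluorescence gain of 50% or more versus controls, with final raw signal at or below 3038400; inconclusive means same 50% fall but final raw signal above 3038400; inactive means fall in fluorescence gain under 50%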;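 further: plate controls were neutral control wells for no effect and wells lacking membranes for full effect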
Target sequence (Q03530 whole entry, looked up): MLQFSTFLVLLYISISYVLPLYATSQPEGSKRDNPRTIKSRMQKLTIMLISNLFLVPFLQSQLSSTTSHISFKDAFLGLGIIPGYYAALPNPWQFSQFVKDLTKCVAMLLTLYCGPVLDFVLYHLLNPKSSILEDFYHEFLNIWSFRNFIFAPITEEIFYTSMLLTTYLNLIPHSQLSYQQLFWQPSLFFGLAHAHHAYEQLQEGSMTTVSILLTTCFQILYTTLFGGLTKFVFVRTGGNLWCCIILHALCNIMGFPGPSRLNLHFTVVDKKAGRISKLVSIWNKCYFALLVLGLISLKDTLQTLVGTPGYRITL
Runt-SMMHC FRET: inhibitors of RUNX1 Runt–CBFb-SMMHC binding, primary screen, biochemical, FRET, Cerulean-Runt, Venus-CBFb-SMMHC, uHTS; 220,000 compounds, 0.74% hits; Cerulean-Runt/Venus-CBFb-SMMHC FRET ratio 530/480, 1 h; Runt-related transcription factor 1 (Homo sapiens) + Core-binding factor subunit beta …; inhibition, % at 20 µM;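 active means mean inhibition across duplicate retests at 20 µM reaching about 50%, limit read from the data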;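 further: 0% = DMSO wells and 100% = wells with excess untagged CBFb-SMMHC; inhibitors lower the FRET ratio by blocking Runt binding to CBFb-SMMHC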
Runt-CBFb FRET: inhibitors of RUNX1 Runt–CBFb binding, primary screen, biochemical, FRET, Cerulean-Runt, Venus-CBFb, uHTS | Runt-related transcription factor 1 (Homo sapiens) + Core-binding factor subunit beta … | Cerulean-Runt/Venus-CBFb FRET ratio 530/480, 1 h | inhibition, % at 20 µM | 220,000 compounds, 0.46% hits;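 active means inhibition over about 50% at 20 µM in the single-dose screen, limit read from the data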;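 further: 0% = DMSO wells and 100% = excess unlabeled CBFb competitor control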
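test system = Cerulean-tagged RUNX1 Runt domain (FRET donor) fusion protein | reagent = Venus-CBFb binding partner, 100 nM | incubation = protein complex preformed 1 h, compound exposure 1 h, room temperature, dark | detection = FRET fluorescence | read-out basis = loss of energy transfer signal | controls = 5 µM unlabeled CBFb as full-inhibition high control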
RanGTP-Impb inh: inhibitors of RanGTP-importin-beta interaction, primary screen, biochemical, FRET, CFP-Ran, YFP-importin-beta, homogeneous; Ran GTPase (GTP-bound) - importin-beta complex; cell-free CFP-Ran/YFP-importin-beta FRET ratio; inhibition, % (concentration not given with the values); 300,000 compounds, 1.1% hits; AID 2216, 2009;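 active means more than half of the replicate wells show a fall in the fluorescence ratio signal beyond about 16%, limit read from the data, passing the limit was not always enough; inconclusive means exactly half of the replicate wells pass the set limit; inactive means fewer than half of replicates pass the limit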;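 further: 0% = DMSO wells and 100% = Ran loaded with GDP instead of GTP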
Vif imaging: HIV Vif self-association inhibitors, primary screen, imaging, HEK293T, single point; HEK293T cells, Vif self-association by quenched fluorescence, 24 h; inhibition, % at 7.49 µM; 340,000 compounds, 0.35% hits; in the data active means inhibition above about 50%, passing the limit was not always enough; inconclusive means no clear call, values can overlap the other calls; inactive means below about 31%
Numbers without * were called inactive; i = inactive; ? = inconclusive; / = not tested or not shown; + = active, no number. Only some compounds are listed: those with a hit (about 1.7% of all), similar ones and a draw of the others.

SMILES	Rce1 inh	Runt-SMMHC FRET	Runt-CBFb FRET	RanGTP-Impb inh	Vif imaging
COc1ccccc1C(=O)Nc1ccnn1C1CCN(C(C)CSC)CC1 (stereo unspecified)	i	/	/	23*	-9
Cc1ccc(C(=O)/C=C/c2c[nH]c3ccccc23)cc1	i	5	10	54*	-5
Cc1ccc(C(=O)OCC(=O)NC(C)C)cc1S(=O)(=O)N1CCOCC1	i	-5	-1	2	4
COCC(C)NC(=O)c1cc2c(ccc3ccccc32)oc1=O (stereo unspecified)	i	/	/	29*	0
CCOC(=O)Cn1cc(Cn2c3ccccc3c(=O)n2C(C)C)nn1	/	/	/	/	3
O=C(NCCc1ccc(Cl)cc1)c1ccc2ccccc2n1	i	/	/	-1	2
COC(=O)C1=C(C)NC2=C(C(=O)C(C(=O)OC)C(c3ccc(OC)cc3)C2)C1c1ccccn1 (stereo unspecified)	i	70*	35	12	-5
CCCCCCc1cc2cc(C(=O)Nc3cccc(OC)c3)c(=O)oc2cc1O	i	63*	143*	156*	2
COc1ccc2[nH]c3c4c(ccc3c2c1)C(=O)C=CC4=O	/	24	55*	/	52*
c1ccc(-n2nnnc2SCc2cn3ccccc3n2)cc1	i	-7	2	1	-3
CCN1CCc2c(sc(NC(=O)Cc3ccccc3)c2C(N)=O)C1	i	/	/	155*	24
CC(=O)C(C)Oc1ccc2c3c(c(=O)oc2c1)CCCC3 (stereo unspecified)	+	26	8	0	0
CN1CCc2c(sc(NC(=O)C3COc4ccccc4O3)c2C(N)=O)C1 (stereo unspecified)	i	/	/	182*	-1
COc1ccc([N+](=O)[O-])cc1N(CC(=O)N1CCCC1)S(C)(=O)=O	i	-3	2	0	-4
CCn1cc(C2C(C(=O)Nc3ccc(Br)cn3)=C(C)NC3=C2C(=O)CCC3)c(C)n1 (stereo unspecified)	i	74*	30	3	2
CCn1cc(C(=O)N[C@H](C)c2ccccc2)c(=O)c2cc(F)c(N3CCN(C)CC3)cc21	+	0	-7	1	/
COc1ccc(NC(=S)N2CCCCC2c2cccnc2)cc1 (stereo unspecified)	i	0	-2	5	/
CSc1ccc(C2CC(=O)Nc3c2c(=O)n(C)c(=O)n3C)cc1 (stereo unspecified)	i	2	0	-6	4
CCC(C)(C)c1ccc(OCCCC[n+]2cccc(C)c2C)c(C(C)(C)CC)c1	+	-1	-3	1	-5
CCNC(=O)NC(=O)CSc1ccccc1F	i	-1	2	-1	1
Cc1ccc(S(=O)(=O)N2CCOCC2)cc1NC(=O)COC(=O)c1ccc(Cl)nc1	/	/	/	/	-2
O=C(C1CCCCCC1)N1CC[C@@H](N2CCC(O)CC2)[C@H](O)C1	i	/	/	27*	0
CCOc1ccc(OC(=O)C(CCS(C)(=O)=O)N2C(=O)c3ccccc3C2=O)cc1 (stereo unspecified)	i	-9	-5	1	5
COc1cc(-c2cnc3c(NC=O)cc(-c4cccnc4)cn23)cc(OC)c1OC	/	/	/	/	0
COC(C/C=C\C(=O)COCc1ccccc1)OC	i	/	/	7	/
SMILES	Rce1 inh	Runt-SMMHC FRET	Runt-CBFb FRET	RanGTP-Impb inh	Vif imaging
CC1=Nc2ccc(C)c3nc(C)cc(c23)N1c1ccc(C)cc1	i	/	/	65*	-9
COc1ccc2sc(C)cc(=O)c2c1	/	/	/	/	-1
O=C(Cc1n[nH]c(=O)c2ccccc12)OCC(=O)c1ccc(F)c(F)c1	i	/	/	6	-2
CCOC(=O)c1ccc[n+](CC(=O)c2ccccc2)c1	i	-9	-3	25*	-4
CCNS(=O)(=O)c1ccc(CCC(=O)N2CCN(c3ccccc3F)CC2)cc1	/	/	/	1	4
CCOC(=O)/C=C/C(=O)Nc1cc(S(=O)(=O)Nc2ccc(OC)cc2)ccc1N1CCOCC1	/	/	/	/	100*
CCCCNC(=O)C1(C)CCCCN1C(=O)c1c(C)noc1C (stereo unspecified)	/	/	/	/	10
COc1cc(NCCCNC(C)C)c2nccc(C)c2c1	/	/	/	/	67*
CN(C)C=NC(=O)c1cc(C(=O)c2ccccc2Cl)c[nH]1	i	-8	0	1	2
Nc1ncnc2c1ncn2[C@@H]1O[C@H](COP(=O)(O)OP(=O)(O)OP(=O)(O)O)[C@@H](O)[C@H]1O	/	/	/	/	-4
O=C(O)c1cc2[nH]c3c(c2cc1Cl)CCCC3	i	/	/	-7	5
O=C(NNC(=O)c1cccc2ccccc12)c1ccc(Br)cc1	/	/	/	/	0
CC(C)[C@H](NC(=O)OCc1ccccc1)C(=O)OCC(=O)Nc1c(F)cccc1F	+	0	1	3	-3
CCc1cc2c(CN3CCN(CCO)CC3)cc(=O)oc2cc1O	i	62*	70*	113*	4
Cn1c(=O)c2nc3ccccc3nc2n(C)c1=O	i	63*	31	7	1
CC1(C)N([O-])c2cc([N+](=O)[O-])ccc2[N+]1=O	/	85*	63*	/	/
CC(=O)c1ccc(OC(=O)C(CCS(C)(=O)=O)N2C(=O)c3ccccc3C2=O)cc1 (stereo unspecified)	/	-18	-5	1	81*
CCOc1ccccc1N1CCN(C(=O)c2ccc3nc(N)sc3c2)CC1	/	/	/	/	-7
O=C(Nc1c2c(nc3ccccc13)CCCC2)c1ccccc1Cl	i	-2	-2	1	-4
CC1(C(=O)N/N=C/c2ccccc2)CC1(Cl)Cl (stereo unspecified)	i	/	/	-2	8
COc1ccc(S(=O)(=O)N2CCCCC2)cc1NC(=O)CNc1ccccc1C(C)=O	/	/	/	/	-4
COc1cc(C(=O)NCCNc2nc3c(C)c(C)ccc3cc2C#N)cc(OC)c1OC	i	/	/	2	-1
COc1ccc(/C=N/NC(=O)c2[nH]c3ccc(C)cc3c2-c2ccccc2)c(C(=O)O)c1OC	+	/	/	?	-5
COc1cc(-c2cc(=O)c3c(O)c(OC)c(OC)cc3o2)cc(OC)c1O	i	-2	-1	1	89*
Cc1[nH]nc2c1C(c1ccc(F)cc1)C1=C(CC(C)(C)CC1=O)N2 (stereo unspecified)	+	2	-4	1	-1
CCCCc1cc(=O)oc2cc(C)cc(OCC(=O)N3CCC(C(=O)O)(c4ccccc4)CC3)c12	i	/	/	2	?
